Experimental data reported in ChEMBL document CHEMBL4145683, “Total Synthesis and Structure-Activity Relationships Study of Odilorhabdins, a New Class of Peptides Showing Potent Antibacterial Activity” (J Med Chem, 2018).
≈ marks a conversion by molar mass, not a printed value. Non-standard residues stand in square brackets, D forms with d. Residues, ends and D or L forms follow the SMILES beside them. *: point of attachment. Dab(3S-OH) = NC[C@H](O)[C@H](N)C(=O)O; ΔZArg = N=C(N)NCC/C=C(\N)C(=O)O; aThr = C[C@H](O)[C@H](N)C(=O)O; dOrn = NCCC[C@@H](N)C(=O)O; Dab = NCC[C@H](N)C(=O)O; NH(CH2)4NH2 = NCCCCN*

Tests used:
Klebsiella pneumoniae = test: Antimicrobial activity against Klebsiella pneumoniae ATCC 43816 by broth microdilution method; assay type: functional; conditions: Klebsiella pneumoniae, ATCC 43816; read-out: MIC
Outline: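 Broth microdilution MIC per CLSI M07-A10, with inoculum prepared by direct colony suspension. Reference strains were from ATCC and NCTC.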

Escherichia coli [1] = test: Inhibition of bacterial protein synthesis in cell-free Escherichia coli incubated for 1 hr and measured for every 20 mins by bacterial cell-free transcription-translation assay; assay type: functional
Outline: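 E. coli cell-free coupled transcription-translation used a GFP gene in pEXP5-CT as template, started with 1 μg plasmid in 50 μL reactions. Feed buffer was added at 30 min, with incubation at 30 °C. Fluorescence (ex 475/em 520 nm) was read every 20 min. IC50 was taken at 1 h after feed addition from a four-parameter log(inhibitor)–response fit. Duplicates.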

Escherichia coli [2] = test: microbe, parasite or virus in culture; conditions: ATCC 25922

Molecule | MIC (Klebsiella pneumoniae) [µg/mL] | IC50 (Escherichia coli [1]; Escherichia coli) [nM] | MIC (Escherichia coli [2]) [µg/mL] | IC50 (Escherichia coli [1]) [nM]
CC(C)[C@H](NC(=O)[C@@H](NC(=O)[C@@H](N)CCCCN)[C@@H](O)CN)C(=O)NCC(=O)N[C@H](CCCN)C(=O)N1CCC[C@H]1C(=O)N[C@@H](Cc1cnc[nH]1)C(=O)N[C@@H](CCCCN)C(=O)N/C(=C\CCNC(=N)N)C(=O)N[C@@H](CCCCN)C(=O)NCCCCN (H-K[Dab(3S-OH)]VG[dOrn]PHK[ΔZArg]K-{NH(CH2)4NH2}) | 2 (≈ 1.6 µM) | 800 | 4 (≈ 3.21 µM) | –
N=C(N)NCC/C=C(\NC(=O)[C@H](CCCCN)NC(=O)[C@H](Cc1cnc[nH]1)NC(=O)[C@@H]1CCCN1C(=O)[C@@H](CCCN)NC(=O)CNC(=O)[C@H](CO)NC(=O)[C@@H](NC(=O)[C@@H](N)CCCCN)[C@@H](O)CN)C(=O)N[C@@H](CCCCN)C(=O)NCCCCN (H-K[Dab(3S-OH)]SG[dOrn]PHK[ΔZArg]K-{NH(CH2)4NH2}) | 4 (≈ 3.24 µM) | 660 | 4 (≈ 3.24 µM) | –
O=C(N[C@H](CO)[C@H](O)c1ccc([N+](=O)[O-])cc1)C(Cl)Cl [CHLORAMPHENICOL] | – | 7740 | – | –
C[C@H](NC(=O)[C@@H](N)CCCCN)C(=O)N[C@H](C(=O)NCC(=O)N[C@H](CCCN)C(=O)N1CCC[C@H]1C(=O)N[C@@H](Cc1cnc[nH]1)C(=O)N[C@@H](CCCCN)C(=O)N/C(=C\CCNC(=N)N)C(=O)N[C@@H](CCCCN)C(=O)NCCCCN)[C@@H](O)CN | > 64 | 4500 | > 64 | –
N=C(N)NCC/C=C(\NC(=O)[C@H](CCCCN)NC(=O)[C@H](Cc1cnc[nH]1)NC(=O)[C@@H]1CCCN1C(=O)[C@@H](CCCN)NC(=O)CNC(=O)[C@@H](NC(=O)[C@@H](N)[C@@H](O)CN)[C@@H](O)CN)C(=O)N[C@@H](CCCCN)C(=O)NCCCCN | > 64 | > 40000 | > 64 | –
C[C@H](NC(=O)[C@H](Cc1cnc[nH]1)NC(=O)[C@@H]1CCCN1C(=O)[C@@H](CCCN)NC(=O)CNC(=O)[C@@H](NC(=O)[C@@H](NC(=O)[C@@H](N)CCCCN)[C@@H](O)CN)[C@@H](O)CN)C(=O)N/C(=C\CCNC(=N)N)C(=O)N[C@@H](CCCCN)C(=O)NCCCCN | 4 (≈ 3.31 µM) | 1850 | 16 (≈ 13.3 µM) | –
C/C=C(\NC(=O)[C@H](CCCCN)NC(=O)[C@H](Cc1cnc[nH]1)NC(=O)[C@@H]1CCCN1C(=O)[C@@H](CCCN)NC(=O)CNC(=O)[C@@H](NC(=O)[C@@H](NC(=O)[C@@H](N)CCCCN)[C@@H](O)CN)[C@@H](O)CN)C(=O)N[C@@H](CCCCN)C(=O)NCCCCN | 8 (≈ 6.7 µM) | 830 | 16 (≈ 13.4 µM) | –
CN[C@@H]1[C@H](O)[C@H](NC)[C@H]2O[C@@]3(O)C(=O)C[C@@H](C)O[C@H]3O[C@@H]2[C@H]1O [SPECTINOMYCIN] | – | 990 | – | –
N=C(N)NCCC[C@@H](NC(=O)[C@H](CCCCN)NC(=O)[C@H](Cc1cnc[nH]1)NC(=O)[C@@H]1CCCN1C(=O)[C@@H](CCCN)NC(=O)CNC(=O)[C@@H](NC(=O)[C@@H](NC(=O)[C@@H](N)CCCCN)[C@@H](O)CN)[C@@H](O)CN)C(=O)N[C@@H](CCCCN)C(=O)NCCCCN (H-K[Dab(3S-OH)][Dab(3S-OH)]G[dOrn]PHK[dR]K-{NH(CH2)4NH2}) | 16 (≈ 12.6 µM) | 980 | 16 (≈ 12.6 µM) | –
C[C@H](NC(=O)[C@H](CCCCN)NC(=O)[C@H](Cc1cnc[nH]1)NC(=O)[C@@H]1CCCN1C(=O)[C@@H](CCCN)NC(=O)CNC(=O)[C@@H](NC(=O)[C@@H](NC(=O)[C@@H](N)CCCCN)[C@@H](O)CN)[C@@H](O)CN)C(=O)N[C@@H](CCCCN)C(=O)NCCCCN (H-K[Dab(3S-OH)][Dab(3S-OH)]G[dOrn]PHKAK-{NH(CH2)4NH2}) | 64 (≈ 54.2 µM) | 2400 | > 64 | –
C[C@H](NC(=O)[C@@H]1CCCN1C(=O)[C@@H](CCCN)NC(=O)CNC(=O)[C@@H](NC(=O)[C@@H](NC(=O)[C@@H](N)CCCCN)[C@@H](O)CN)[C@@H](O)CN)C(=O)N[C@@H](CCCCN)C(=O)N/C(=C\CCNC(=N)N)C(=O)N[C@@H](CCCCN)C(=O)NCCCCN (H-K[Dab(3S-OH)][Dab(3S-OH)]G[dOrn]PAK[ΔZArg]K-{NH(CH2)4NH2}) | 8 (≈ 6.68 µM) | 390 | 8 (≈ 6.68 µM) | –
C[C@H](O)[C@H](NC(=O)[C@@H](NC(=O)[C@@H](N)CCCCN)[C@@H](O)CN)C(=O)NCC(=O)N[C@H](CCCN)C(=O)N1CCC[C@H]1C(=O)N[C@@H](Cc1cnc[nH]1)C(=O)N[C@@H](CCCCN)C(=O)N/C(=C\CCNC(=N)N)C(=O)N[C@@H](CCCCN)C(=O)NCCCCN (H-K[Dab(3S-OH)][aThr]G[dOrn]PHK[ΔZArg]K-{NH(CH2)4NH2}) | 8 (≈ 6.4 µM) | 1000 | 8 (≈ 6.4 µM) | –
N=C(N)NCC/C=C(\NC(=O)[C@H](CCCCN)NC(=O)[C@H](Cc1cnc[nH]1)NC(=O)[C@@H]1CCCN1C(=O)[C@@H](CCCN)NC(=O)CNC(=O)[C@@H](NC(=O)[C@@H](NC(=O)[C@@H](N)CCCCN)[C@@H](O)CN)[C@@H](O)CN)C(=O)O (H-K[Dab(3S-OH)][Dab(3S-OH)]G[dOrn]PHK[ΔZArg]-OH) | 4 (≈ 3.75 µM) | 430 | 16 (≈ 15 µM) | –
N=C(N)NCCC[C@H](NC(=O)[C@H](CCCCN)NC(=O)[C@H](Cc1cnc[nH]1)NC(=O)[C@@H]1CCCN1C(=O)[C@@H](CCCN)NC(=O)CNC(=O)[C@@H](NC(=O)[C@@H](NC(=O)[C@@H](N)CCCCN)[C@@H](O)CN)[C@@H](O)CN)C(=O)N[C@@H](CCCCN)C(=O)NCCCCN (H-K[Dab(3S-OH)][Dab(3S-OH)]G[dOrn]PHKRK-{NH(CH2)4NH2}) | 8 (≈ 6.32 µM) | 1530 | 32 (≈ 25.3 µM) | –
NCCCC[C@H](N)C(=O)N[C@H](C(=O)N[C@H](C(=O)NCC(=O)N[C@H](CCCN)C(=O)N1CCC[C@H]1C(=O)N[C@@H](Cc1cnc[nH]1)C(=O)O)[C@@H](O)CN)[C@@H](O)CN | > 64 | 9600 | > 64 | –
GENTAMICIN | – | – | – | 310
C[C@H](NC(=O)[C@@H](CCCN)NC(=O)CNC(=O)[C@@H](NC(=O)[C@@H](NC(=O)[C@@H](N)CCCCN)[C@@H](O)CN)[C@@H](O)CN)C(=O)N[C@@H](Cc1cnc[nH]1)C(=O)N[C@@H](CCCCN)C(=O)N/C(=C\CCNC(=N)N)C(=O)N[C@@H](CCCCN)C(=O)NCCCCN (H-K[Dab(3S-OH)][Dab(3S-OH)]G[dOrn]AHK[ΔZArg]K-{NH(CH2)4NH2}) | 32 (≈ 25.8 µM) | 2410 | 16 (≈ 12.9 µM) | –
C[C@H](N)C(=O)N[C@H](C(=O)N[C@H](C(=O)NCC(=O)N[C@H](CCCN)C(=O)N1CCC[C@H]1C(=O)N[C@@H](Cc1cnc[nH]1)C(=O)N[C@@H](CCCCN)C(=O)N/C(=C\CCNC(=N)N)C(=O)N[C@@H](CCCCN)C(=O)NCCCCN)[C@@H](O)CN)[C@@H](O)CN (H-A[Dab(3S-OH)][Dab(3S-OH)]G[dOrn]PHK[ΔZArg]K-{NH(CH2)4NH2}) | 8 (≈ 6.63 µM) | 730 | 16 (≈ 13.3 µM) | –
C[C@H](NC(=O)/C(=C/CCNC(=N)N)NC(=O)[C@H](CCCCN)NC(=O)[C@H](Cc1cnc[nH]1)NC(=O)[C@@H]1CCCN1C(=O)[C@@H](CCCN)NC(=O)CNC(=O)[C@@H](NC(=O)[C@@H](NC(=O)[C@@H](N)CCCCN)[C@@H](O)CN)[C@@H](O)CN)C(=O)NCCCCN (H-K[Dab(3S-OH)][Dab(3S-OH)]G[dOrn]PHK[ΔZArg]A-{NH(CH2)4NH2}) | 8 (≈ 6.63 µM) | 1040 | 8 (≈ 6.63 µM) | –
NCCCC[C@H](NC(=O)[C@H](Cc1cnc[nH]1)NC(=O)[C@@H]1CCCN1C(=O)[C@@H](CCCN)NC(=O)CNC(=O)[C@@H](NC(=O)[C@@H](NC(=O)[C@@H](N)CCCCN)[C@@H](O)CN)[C@@H](O)CN)C(=O)O | > 64 | 10000 | > 64 | –
N=C(N)NCC/C=C(\NC(=O)[C@H](CCCCN)NC(=O)[C@H](Cc1cnc[nH]1)NC(=O)[C@@H]1CCCN1C(=O)[C@@H](CCCN)NC(=O)CNC(=O)[C@H](CCN)NC(=O)[C@@H](NC(=O)[C@@H](N)CCCCN)[C@@H](O)CN)C(=O)N[C@@H](CCCCN)C(=O)NCCCCN (H-K[Dab(3S-OH)][Dab]G[dOrn]PHK[ΔZArg]K-{NH(CH2)4NH2}) | 4 (≈ 3.2 µM) | 1100 | 4 (≈ 3.2 µM) | –
C[C@@H](NC(=O)CNC(=O)[C@@H](NC(=O)[C@@H](NC(=O)[C@@H](N)CCCCN)[C@@H](O)CN)[C@@H](O)CN)C(=O)N1CCC[C@H]1C(=O)N[C@@H](Cc1cnc[nH]1)C(=O)N[C@@H](CCCCN)C(=O)N/C(=C\CCNC(=N)N)C(=O)N[C@@H](CCCCN)C(=O)NCCCCN | > 64 | > 40000 | > 64 | –
N=C(N)NCC/C=C(\NC(=O)[C@H](CCCCN)NC(=O)[C@H](Cc1cnc[nH]1)NC(=O)[C@@H]1CCCN1C(=O)[C@@H](CCCN)NC(=O)CNC(=O)[C@@H](NC(=O)[C@H](CCN)NC(=O)[C@@H](N)CCCCN)[C@@H](O)CN)C(=O)N[C@@H](CCCCN)C(=O)NCCCCN (H-K[Dab][Dab(3S-OH)]G[dOrn]PHK[ΔZArg]K-{NH(CH2)4NH2}) | 64 (≈ 51.3 µM) | 5910 | > 64 | –
CC[C@H]1OC(=O)[C@H](C)[C@@H](O[C@H]2C[C@@](C)(OC)[C@@H](O)[C@H](C)O2)[C@H](C)[C@@H](O[C@@H]2O[C@H](C)C[C@H](N(C)C)[C@H]2O)[C@](C)(O)C[C@@H](C)C(=O)[C@H](C)[C@@H](O)[C@]1(C)O [ERYTHROMYCIN] | – | 2120 | – | –
C[C@H](O)[C@H](NC(=O)[C@@H](N)CCCCN)C(=O)N[C@H](C(=O)NCC(=O)N[C@H](CCCN)C(=O)N1CCC[C@H]1C(=O)N[C@@H](Cc1cnc[nH]1)C(=O)N[C@@H](CCCCN)C(=O)N/C(=C\CCNC(=N)N)C(=O)N[C@@H](CCCCN)C(=O)NCCCCN)[C@@H](O)CN | > 64 | > 40000 | > 64 | –
N=C(N)NCC/C=C(\NC(=O)[C@H](CCCCN)NC(=O)[C@H](Cc1cnc[nH]1)NC(=O)[C@@H]1CCCN1C(=O)[C@@H](CCCN)NC(=O)CNC(=O)[C@@H](NC(=O)[C@H](CO)NC(=O)[C@@H](N)CCCCN)[C@@H](O)CN)C(=O)N[C@@H](CCCCN)C(=O)NCCCCN | > 64 | > 40000 | > 64 | –
